# Laboratory results published in ChEMBL document CHEMBL4219021, “Discovery of a Small-Molecule Degrader of Bromodomain and Extra-Terminal (BET) Proteins with Picomolar Cellular Potencies and Capable of Achieving Tumor Regression” (J Med Chem, 2018).
# The source made the active and inactive calls. The rule behind the calls is not given here.
# How the values were obtained:
# [1] = molecular target: T1, Protein cereblon/Bromodomain-containing protein 2/Cullin-4A (Homo sapiens) (UniProt P25440+Q96SW2+Q13619); test: Induction of cereblon/cullin 4A-mediated BRD2 degradation in human RS4:11 cells at 1 nM after 3 hrs in presence of proteosome inhibitor MG-132 by Western blot method; format: cell-based
# [2] = molecular target: T1, Protein cereblon/Bromodomain-containing protein 2/Cullin-4A (Homo sapiens); test: Induction of cereblon/cullin 4A-mediated BRD2 degradation in human RS4:11 cells at 1 nM after 3 hrs in presence of cereblon inhibitor lenalidomide by Western blot method; format: cell-based
# [3] = molecular target: T2, Protein cereblon/Bromodomain-containing protein 3/Cullin-4A (Homo sapiens) (UniProt Q15059+Q96SW2+Q13619); test: Induction of cereblon/cullin 4A-mediated BRD3 degradation in human RS4:11 cells at 1 nM after 3 hrs in presence of BET inhibitor 4-((3-Cyclopropyl-1-ethyl-1H-pyrazol-5-yl)amino)-7-(3,5-dimethylisoxazol-4-yl)-6-methoxy-N-methyl-9H-pyrimido[4,5-b]-indole-2-carboxamide by Western blot method; format: cell-based
# Homo sapiens = species: Homo sapiens; test: Induction of cereblon/cullin 4A-mediated BET degradation in human RS4:11 cells assessed as downregulation of c-myc protein level at 0.1 nM after 24 hrs by Western blot method; format: cell-based
# Summary of the method: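 RS4;11 cells (2 × 10⁶/well) treated for 24 h at the indicated concentrations. Lysed in RIPA with protease inhibitors and immunoblotted for BRD2, BRD3, BRD4, c-Myc and PARP, with GAPDH as loading control.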
# [4] = molecular target: T3, Protein cereblon/Bromodomain-containing protein 4/Cullin-4A (Homo sapiens) (UniProt O60885+Q96SW2+Q13619); test: Induction of cereblon/cullin 4A-mediated BRD4 degradation in human RS4:11 cells at 1 nM after 3 hrs in presence of cereblon inhibitor lenalidomide by Western blot method; format: cell-based
# [5] = molecular target: T2, Protein cereblon/Bromodomain-containing protein 3/Cullin-4A (Homo sapiens); test: Induction of cereblon/cullin 4A-mediated BRD3 degradation in human RS4:11 cells at 1 nM after 3 hrs in presence of cereblon inhibitor lenalidomide by Western blot method; format: cell-based
# [6] = molecular target: T1, Protein cereblon/Bromodomain-containing protein 2/Cullin-4A (Homo sapiens); test: Induction of cereblon/cullin 4A-mediated BRD2 degradation in human RS4:11 cells at 1 nM after 3 hrs in presence of NAE inhibitor MLN4924 by Western blot method; format: cell-based
# [7] = molecular target: T3, Protein cereblon/Bromodomain-containing protein 4/Cullin-4A (Homo sapiens); test: Induction of cereblon/cullin 4A-mediated BRD4 degradation in human RS4:11 cells at 1 nM after 3 hrs in presence of BET inhibitor 4-((3-Cyclopropyl-1-ethyl-1H-pyrazol-5-yl)amino)-7-(3,5-dimethylisoxazol-4-yl)-6-methoxy-N-methyl-9H-pyrimido[4,5-b]-indole-2-carboxamide by Western blot method; format: cell-based
# [8] = molecular target: T2, Protein cereblon/Bromodomain-containing protein 3/Cullin-4A (Homo sapiens); test: Induction of cereblon/cullin 4A-mediated BRD3 degradation in human RS4:11 cells at 0.1 nM after 24 hrs by Western blot method; format: cell-based
# Summary of the method: (§1)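 Western blot of RS4;11 cells (2 × 10⁶ cells/well) in RPMI 1640 with 10% FBS, 37 °C, 5% CO₂, used within three months of thawing. Compound exposure was 3 h or 24 h at the indicated concentrations. Cells were lysed in RIPA with protease inhibitors, and BRD2, BRD3 and BRD4 were detected with specific antibodies, with GAPDH as loading control.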
# [9] = molecular target: T1, Protein cereblon/Bromodomain-containing protein 2/Cullin-4A (Homo sapiens); test: Induction of cereblon/cullin 4A-mediated BRD2 degradation in human RS4:11 cells at 1 nM after 3 hrs in presence of BET inhibitor 4-((3-Cyclopropyl-1-ethyl-1H-pyrazol-5-yl)amino)-7-(3,5-dimethylisoxazol-4-yl)-6-methoxy-N-methyl-9H-pyrimido[4,5-b]-indole-2-carboxamide by Western blot method; format: cell-based
# [10] = molecular target: T3, Protein cereblon/Bromodomain-containing protein 4/Cullin-4A (Homo sapiens); test: Induction of cereblon/cullin 4A-mediated BRD4 degradation in human RS4:11 cells after 3 hrs by Western blot method; format: cell-based; summary of the method: as §1
# MOLM-13 [11] = test: Induction of cell cycle arrest in human MOLM13 cells after 24 hrs by propidium iodide staining based flow cytometry; format: functional
# Summary of the method: (§2)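 RS4;11 or MOLM-13 cells treated with compound for 24 h, then analyzed by flow cytometry. Cell cycle read by propidium iodide staining and apoptosis by annexin V/propidium iodide staining.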
# RS4-11 [12] = test: Induction of apoptosis in human RS4:11 cells at 3 to 10 nM after 24 hrs by Annexin-V/propidium iodide staining based flow cytometry; format: functional, cell-based; summary of the method: as §2
# MOLM-13 [13] = test: Induction of apoptosis in human MOLM13 cells at 3 to 10 nM after 24 hrs by Annexin-V/propidium iodide staining based flow cytometry; format: functional, cell-based; summary of the method: as §2
# RS4-11 [14] = test: Antitumor activity against human RS4:11 cells xenografted in SCID mouse assessed as tumor growth regression at 5 mg/kg, iv […] administered every other day three times per week for 3 weeks relative to control; format: functional
# Summary of the method: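 SCID mice given 5×10⁶ RS4;11 cells in 50% Matrigel subcutaneously on the dorsal side, one tumor per mouse. Randomized at ~100 mm³, then dosed 5 mg/kg iv every other day, three times a week for 3 weeks. Tumors measured by caliper 2–3 times/week, V = LW²/2. Body weight recorded 2–3 times/week and daily toxicity checks made.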
# Mus musculus [15] = test: Toxicity in SCID mouse xenografted with human RS4:11 cells assessed as body weight loss at 5 mg/kg, iv […] administered every other day three times per week for 3 weeks; format: organism-based; details: in vivo, 504 h
# Summary of the method: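 SCID mice carried subcutaneous dorsal RS4;11 xenografts (5 × 10⁶ cells in 50% Matrigel). Once tumors reached ∼100 mm³, mice were randomized to treatment or vehicle. Dosing was 5 mg/kg iv every other day, three times weekly, for 3 weeks. Animals were checked daily for toxicity and weighed 2–3 times weekly during treatment, then at least weekly afterward.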
# Mus musculus [16] = test: In vivo induction of cereblon/cullin 4A-mediated BET degradation in tumor of SCID mouse xenografted with human RS4:11 cells assessed as downregulation of c-Myc level at 5 mg/kg, iv administered as single dose measured up to 6 hrs by Western blot method; format: functional, organism-based
# Summary of the method: (§3)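 SCID mice bearing subcutaneous RS4;11 tumors received a single 5 mg/kg iv dose. Sacrificed at 1, 3, 6 and 24 h, with vehicle controls at 6 h, two mice per time point. Tumors ground in liquid nitrogen and lysed in CHAPS buffer, then immunoblotted for BRD2/3/4, c-Myc, PARP/cleaved PARP and caspase-3/cleaved caspase-3. Actin served as loading control.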
# Mus musculus [17] = test: Increase in PARP cleavage in tumor of SCID mouse xenografted with human RS4:11 cells at 5 mg/kg administered as single dose measured up to 6 hrs by Western blot method; format: functional, organism-based; summary of the method: as §3
# [18] = Drug metabolism in mouse liver microsomes assessed as metabolite m1 formation at 10 uM after 20 to 40 mins in presence of beta-NADPH […]; format: ADME, microsome
# [19] = Drug metabolism in mouse liver microsomes assessed as metabolite m2 formation at 10 uM after 20 to 40 mins in presence of beta-NADPH […]; format: ADME, microsome
# [20] = Drug metabolism in mouse liver microsomes assessed as metabolite m3 formation at 10 uM after 20 to 40 mins in presence of beta-NADPH […]; format: ADME, microsome
# [21] = Drug metabolism in mouse liver microsomes assessed as N-butyl-4-(3-cyclopropyl-1-ethyl-1H-pyrazol-5-ylamino)-7-(3,5-dimethylisoxazol-4-yl)-6-methoxy-9H-pyrimido[4,5-b]indole-2-carboxamide formation at 10 uM after 20 to 40 mins in presence of beta-NADPH […]; format: ADME, microsome
# [22] = Drug metabolism in mouse liver microsomes assessed as 4-(3-cyclopropyl-1H-pyrazol-5-ylamino)-7-(3,5-dimethylisoxazol-4-yl)-N-(5-(2-(2,6-dioxopiperidin-3-yl)-1-oxoisoindolin-4-yl)pentyl)-6-methoxy-9H-pyrimido[4,5-b]indole-2-carboxamide formation at 10 uM after 20 to 40 mins in presence of beta-NADPH […]; format: ADME, microsome
# T2 sequence (Q13619 whole entry, looked up): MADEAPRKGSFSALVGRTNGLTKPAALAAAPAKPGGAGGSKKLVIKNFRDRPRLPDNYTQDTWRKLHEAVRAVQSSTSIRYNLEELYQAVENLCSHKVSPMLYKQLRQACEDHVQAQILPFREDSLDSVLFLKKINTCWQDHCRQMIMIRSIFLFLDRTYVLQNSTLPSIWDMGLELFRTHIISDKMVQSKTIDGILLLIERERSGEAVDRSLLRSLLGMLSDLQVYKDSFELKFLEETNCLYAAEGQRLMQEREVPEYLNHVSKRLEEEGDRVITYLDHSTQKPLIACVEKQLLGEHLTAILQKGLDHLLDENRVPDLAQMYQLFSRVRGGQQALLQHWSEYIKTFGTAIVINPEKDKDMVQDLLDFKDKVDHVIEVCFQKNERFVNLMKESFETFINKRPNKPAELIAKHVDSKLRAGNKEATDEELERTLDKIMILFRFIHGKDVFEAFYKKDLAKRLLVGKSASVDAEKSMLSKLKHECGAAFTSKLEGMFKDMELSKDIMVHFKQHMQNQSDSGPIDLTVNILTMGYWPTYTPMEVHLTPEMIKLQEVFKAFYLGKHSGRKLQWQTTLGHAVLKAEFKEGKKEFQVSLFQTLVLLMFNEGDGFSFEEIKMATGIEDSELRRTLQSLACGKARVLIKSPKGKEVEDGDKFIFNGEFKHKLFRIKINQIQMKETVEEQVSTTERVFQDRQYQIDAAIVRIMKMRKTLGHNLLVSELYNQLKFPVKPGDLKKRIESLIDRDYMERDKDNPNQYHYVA
# T2 sequence (Q15059 whole entry, looked up): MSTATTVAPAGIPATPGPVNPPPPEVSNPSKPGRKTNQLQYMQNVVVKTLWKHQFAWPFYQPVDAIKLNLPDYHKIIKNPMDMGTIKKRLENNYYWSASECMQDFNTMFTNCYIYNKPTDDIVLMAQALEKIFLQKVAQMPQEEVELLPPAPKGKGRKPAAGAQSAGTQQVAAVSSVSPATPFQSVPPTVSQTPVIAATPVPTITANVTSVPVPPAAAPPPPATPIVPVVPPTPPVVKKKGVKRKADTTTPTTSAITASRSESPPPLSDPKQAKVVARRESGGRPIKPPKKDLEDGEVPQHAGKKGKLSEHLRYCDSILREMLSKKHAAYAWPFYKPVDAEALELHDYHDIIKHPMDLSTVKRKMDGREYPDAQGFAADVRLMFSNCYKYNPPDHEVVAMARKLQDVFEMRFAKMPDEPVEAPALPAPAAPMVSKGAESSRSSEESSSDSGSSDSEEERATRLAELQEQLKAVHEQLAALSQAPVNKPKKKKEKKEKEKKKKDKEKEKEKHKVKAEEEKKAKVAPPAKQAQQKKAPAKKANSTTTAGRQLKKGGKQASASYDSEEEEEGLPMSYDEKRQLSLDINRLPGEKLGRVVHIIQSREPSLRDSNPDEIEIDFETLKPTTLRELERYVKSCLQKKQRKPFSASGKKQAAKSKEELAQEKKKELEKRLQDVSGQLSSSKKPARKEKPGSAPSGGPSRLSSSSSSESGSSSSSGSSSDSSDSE
# T2 sequence (Q96SW2 whole entry, looked up): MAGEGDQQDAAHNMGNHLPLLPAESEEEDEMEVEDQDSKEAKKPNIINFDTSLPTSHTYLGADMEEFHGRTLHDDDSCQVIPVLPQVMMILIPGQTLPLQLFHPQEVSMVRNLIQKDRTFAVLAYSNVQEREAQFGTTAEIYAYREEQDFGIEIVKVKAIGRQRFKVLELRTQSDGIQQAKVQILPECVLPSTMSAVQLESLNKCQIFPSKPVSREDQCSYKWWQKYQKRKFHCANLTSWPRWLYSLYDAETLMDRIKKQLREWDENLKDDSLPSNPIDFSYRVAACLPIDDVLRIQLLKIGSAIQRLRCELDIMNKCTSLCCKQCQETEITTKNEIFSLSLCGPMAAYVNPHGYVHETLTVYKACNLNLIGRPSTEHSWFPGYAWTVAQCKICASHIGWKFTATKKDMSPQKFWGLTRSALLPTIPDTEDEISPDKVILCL
# T1 sequence (P25440 whole entry, looked up): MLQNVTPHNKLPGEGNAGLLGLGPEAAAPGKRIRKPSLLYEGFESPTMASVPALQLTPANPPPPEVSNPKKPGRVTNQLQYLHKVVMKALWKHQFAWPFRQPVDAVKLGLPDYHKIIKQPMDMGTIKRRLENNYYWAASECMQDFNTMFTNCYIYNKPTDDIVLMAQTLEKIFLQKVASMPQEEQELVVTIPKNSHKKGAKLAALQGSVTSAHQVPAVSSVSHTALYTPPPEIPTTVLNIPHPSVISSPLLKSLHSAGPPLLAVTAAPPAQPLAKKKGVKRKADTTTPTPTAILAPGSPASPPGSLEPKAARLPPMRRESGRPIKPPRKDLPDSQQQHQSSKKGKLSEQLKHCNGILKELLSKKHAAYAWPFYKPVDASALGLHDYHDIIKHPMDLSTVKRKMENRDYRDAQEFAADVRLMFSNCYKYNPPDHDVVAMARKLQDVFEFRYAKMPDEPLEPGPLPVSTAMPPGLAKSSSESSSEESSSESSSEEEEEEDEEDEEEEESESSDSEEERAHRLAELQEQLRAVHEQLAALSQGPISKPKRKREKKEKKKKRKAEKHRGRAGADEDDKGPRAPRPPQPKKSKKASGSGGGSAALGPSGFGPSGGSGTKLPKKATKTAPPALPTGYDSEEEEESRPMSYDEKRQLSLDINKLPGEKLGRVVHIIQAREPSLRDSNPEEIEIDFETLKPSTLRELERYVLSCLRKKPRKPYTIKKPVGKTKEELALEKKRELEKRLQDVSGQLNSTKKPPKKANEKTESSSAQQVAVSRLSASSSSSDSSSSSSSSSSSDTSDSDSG
# T1 sequence (Q13619 whole entry, looked up): as the sequence (Q13619 whole entry, looked up) above
# T1 sequence (Q96SW2 whole entry, looked up): as the sequence (Q96SW2 whole entry, looked up) above
smiles,measurement,setting,value
CCn1nc(C2CC2)cc1Nc1nc(C(=O)NCCCCCc2cccc3c2CN(C2CCC(=O)NC2=O)C3=O)nc2[nH]c3cc(-c4c(C)noc4C)c(OC)cc3c12 (stereo not drawn),Activity,[1],inactive
same,Activity,[2],inactive
same,Activity,[3],inactive
same,Activity,Homo sapiens,Active
same,Activity,[4],inactive
same,Activity,[5],inactive
same,Activity,[6],inactive
same,Activity,[7],inactive
same,Activity,[8],Active
same,Activity,[9],inactive
same,Activity,[10],Dose-dependent effect
same,Activity,MOLM-13 [11],Dose-dependent effect
same,Activity,RS4-11 [12],Active
same,Activity,MOLM-13 [13],Active
same,Activity,RS4-11 [14],>90%
same,Activity,Mus musculus [15],Non-Toxic
same,Activity,Mus musculus [16],Active
same,Activity,Mus musculus [17],Active
same,Drug metabolism,[18],Metabolite_Detected
same,Drug metabolism,[19],Metabolite_Detected
same,Drug metabolism,[20],Metabolite_Detected
same,Drug metabolism,[21],Metabolite_Detected
same,Drug metabolism,[22],Metabolite_Detected
